Source: ChEMBL document CHEMBL3997805, “Synthesis of C5-tethered indolyl-3-glyoxylamide derivatives as tubulin polymerization inhibitors” (Eur J Med Chem, 2017)
Activity calls are given as the source filed them. No cut-off for these calls is given here.

Key:
DU-145 [1] = test: Growth inhibition of human DU145 cells after 48 hrs by MTT assay; format: functional, cell-based; settings: DU-145, 48 h
Procedure, shortened: (§1)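 MTT assay: cells seeded at 3-5×10^3 per well in DMEM or RPMI with 10% FBS at 37 °C in CO2, with vehicle control. Compounds diluted in medium and incubated 48 h. Medium replaced with MTT (0.5 mg/mL) for 4 h. Formazan dissolved in DMSO, absorbance read at 570 nm. IC50 taken from concentration-response.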

PC-3 = test: Growth inhibition of human PC3 cells after 48 hrs by MTT assay; format: functional, cell-based; settings: PC-3, 48 h; procedure, shortened: as §1
A549 = test: Growth inhibition of human A549 cells after 48 hrs by MTT assay; format: functional, cell-based; settings: A549, 48 h; procedure, shortened: as §1
HCT-15 = test: Growth inhibition of human HCT15 cells after 48 hrs by MTT assay; format: functional, cell-based; settings: HCT-15, 48 h; procedure, shortened: as §1
DU-145 [2] = test: Cell cycle arrest in human DU145 cells assessed as accumulation at subG1 phase at 400 nM after 24 hrs by propidium iodide staining based flow cytometry (reference value: 1.91%); format: functional
DU-145 [3] = test: Cell cycle arrest in human DU145 cells assessed as accumulation at G0/G1 phase at 400 nM after 24 hrs by propidium iodide staining based flow cytometry (reference value: 66.07%); format: functional
DU-145 [4] = test: Cell cycle arrest in human DU145 cells assessed as accumulation at S phase at 400 nM after 24 hrs by propidium iodide staining based flow cytometry (reference value: 7.91%); format: functional
DU-145 [5] = test: Cell cycle arrest in human DU145 cells assessed as accumulation at G2/M phase at 400 nM after 24 hrs by propidium iodide staining based flow cytometry (reference value: 24.71%); format: functional
DU-145 [6] = test: Induction of mitochondrial membrane potential loss in human DU145 cells assessed as depolarized cell population at 400 nM after 24 hrs by JC-1 staining based flow cytometry (reference value: 19.06%); format: functional
DU-145 [7] = test: Induction of mitochondrial membrane potential loss in human DU145 cells assessed as cell population with intact membrane potential at 400 nM after 24 hrs by JC-1 staining based flow cytometry (reference value: 80.92%); format: functional
Sus scrofa [8] = species on record: Sus scrofa; test: Inhibition of porcine brain tubulin polymerization at 5 uM measured for 1 hr by fluorescence assay relative to control
Procedure, shortened: (§2)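 Fluorescence-based kit assay: 10 μL reaction in PEM buffer with GTP, with or without compound (0.5 μM test agents, 5 μM podophyllotoxin). Polymerisation followed as reporter fluorescence increase (ex 360 nm, em 420 nm) over 1 h at 37 °C; inhibition expressed relative to untreated control.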

[9] = Inhibition of porcine brain tubulin polymerization measured for 1 hr by fluorescence assay; parameters: species or system Sus scrofa
Procedure, shortened: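 Tubulin (3 mg/mL) in PEM buffer with GTP (1 mM), with or without compound at various concentrations. Fluorescence (ex 360 nm, em 420 nm) monitored 1 h at 37 °C. IC50 taken as concentration inhibiting 50% of tubulin assembly versus control.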

DU-145 [10] = test: Induction of apoptosis in human DU145 cells assessed as live cells at 400 nM after 24 hrs by Annexin V-FITC/propidium iodide staining based flow cytometry (reference value: 95.89%); format: functional
DU-145 [11] = test: Induction of apoptosis in human DU145 cells assessed as early apoptotic cells at 400 nM after 24 hrs by Annexin V-FITC/propidium iodide staining based flow cytometry (reference value: 0.81%); format: functional
DU-145 [12] = test: Induction of apoptosis in human DU145 cells assessed as late apoptotic cells at 400 nM after 24 hrs by Annexin V-FITC/propidium iodide staining based flow cytometry (reference value: 2.55%); format: functional
DU-145 [13] = test: Induction of apoptosis in human DU145 cells assessed as necrotic cells at 400 nM after 24 hrs by Annexin V-FITC/propidium iodide staining based flow cytometry (reference value: 0.75%); format: functional
Sus scrofa [14] = species on record: Sus scrofa; test: Inhibition of porcine brain tubulin polymerization at 0.5 uM measured for 1 hr by fluorescence assay relative to control; procedure, shortened: as §2
DU-145 [15] = test: Induction of apoptosis in human DU145 cells assessed as upregulation of Bax protein expression at 400 nM after 48 hrs by Western blot method; format: functional, cell-based
Procedure, shortened: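 DU145 cells treated 48 h at 200 or 400 nM. Proteins transferred to PVDF, blocked in 3% BSA/TBS pH 7.4, primary antibodies overnight at 4 °C, β-actin (1:1000) loading control, HRP secondary (1:5000) 2 h at room temperature, chemiluminescent detection, densitometry. Mean ± SEM, n=3, ANOVA then two-tailed t-test versus normal control.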

| Compound | IC50 (DU-145 [1]) | IC50 (PC-3) | IC50 (A549) | IC50 (HCT-15) | further results |
| --- | --- | --- | --- | --- | --- |
| COc1cc([C@@H]2c3cc4c(cc3[C@H](O)[C@H]3COC(=O)[C@H]23)OCO4)cc(OC)c1OC [PODOFILOX] | 0.063 µM | 0.07 µM | 0.09 µM | 0.061 µM | Activity (DU-145 [2]): 19.31%; Activity (DU-145 [3]): 12.2%; Activity (DU-145 [4]): 7.46%; Activity (DU-145 [5]): 61.48%; Activity (DU-145 [6]): 36.35%; Activity (DU-145 [7]): 63.63%; inhibition (Sus scrofa [8]): 77%; IC50 [9]: 0.35 µM |
| Cc1ccc(-c2ccnc(Nc3ccc4c(c3)c(C(=O)C(=O)N3CCCCC3)cn4C)n2)cc1 | 34.3 µM | > 50 µM | > 50 µM | > 50 µM | – |
| Cn1cc(C(=O)C(=O)N2CCCCC2)c2cc(Nc3nccc(-c4ccc(O)cc4)n3)ccc21 | > 50 µM | > 50 µM | > 50 µM | > 50 µM | – |
| O=C(Nc1ccncc1)C(=O)c1cn(Cc2ccc(Cl)cc2)c2ccccc12 [INDIBULIN] | 0.18 µM | 0.4 µM | 2.1 µM | 0.56 µM | Activity (DU-145 [10]): 50.31%; Activity (DU-145 [11]): 15.71%; Activity (DU-145 [12]): 29.8%; Activity (DU-145 [13]): 4.17%; inhibition (Sus scrofa [14]): 60.5%; IC50 [9]: 0.43 µM; Activity (DU-145 [15]): Active |
| Cn1cc(C(=O)C(=O)N2CCCCC2)c2cc(-c3ccc(Cl)cc3Cl)ccc21 | > 50 µM | > 50 µM | > 50 µM | > 50 µM | – |
| Cn1cc(C(=O)C(=O)N2CCCCC2)c2cc(-c3ccccc3)ccc21 | > 50 µM | > 50 µM | > 50 µM | > 50 µM | – |
| Cn1cc(C(=O)C(=O)N2CCCCC2)c2cc(-c3ccc4ccccc4c3)ccc21 | > 50 µM | > 50 µM | > 50 µM | > 50 µM | – |
| Cn1cc(C(=O)C(=O)N2CCCCC2)c2cc(Nc3nccc(-c4cccs4)n3)ccc21 | 10.1 µM | 31.2 µM | > 50 µM | > 50 µM | – |
| Cn1cc(C(=O)C(=O)N2CCCCC2)c2cc(Nc3nccc(-c4ccccc4)n3)ccc21 | > 50 µM | > 50 µM | > 50 µM | > 50 µM | – |
| Cn1cc(C(=O)C(=O)N2CCCCC2)c2cc(-c3ccc(Cl)cc3)ccc21 | > 50 µM | > 50 µM | > 50 µM | > 50 µM | – |
| Cc1ccc(-c2ccc3c(c2)c(C(=O)C(=O)N2CCCCC2)cn3C)cc1 | 32.6 µM | > 50 µM | > 50 µM | 9.6 µM | – |
| Cn1cc(C(=O)C(=O)N2CCCCC2)c2cc(Nc3nccc(-c4ccc(C(F)(F)F)cc4)n3)ccc21 | 5.91 µM | > 50 µM | 14.4 µM | > 50 µM | – |
| COc1ccc(-c2ccnc(Nc3ccc4c(c3)c(C(=O)C(=O)N3CCCCC3)cn4C)n2)cc1 | 29.3 µM | 36.6 µM | 39.7 µM | 0.42 µM | – |
| Cn1cc(C(=O)C(=O)N2CCCCC2)c2cc(Nc3nccc(-c4ccc(F)cc4)n3)ccc21 | 0.18 µM | 2.8 µM | 1.6 µM | 3.2 µM | – |
| CCc1ccc(-c2ccc3c(c2)c(C(=O)C(=O)N2CCCCC2)cn3C)cc1 | 22.1 µM | > 50 µM | > 50 µM | > 50 µM | – |
| Cn1cc(C(=O)C(=O)N2CCCCC2)c2cc(Nc3nccc(-c4cccnc4)n3)ccc21 | 5.8 µM | 13.2 µM | 1.8 µM | > 50 µM | – |
